This is an account of results in ChEMBL document CHEMBL5247673, “Discovery of Small Molecules Targeting the Frameshifting Element RNA in SARS-CoV-2 Viral Genome” (ACS Med Chem Lett, 2023).

pIC50: −log10 of the molar value.

The nature of test [1]: (§1) Inhibition of programmed -1 ribosomal frameshifting in human MCF7 cells harboring pCherryGFP-CoV2-WT plasmid assessed as inhibition of GFP expression incubated for 30 mins by fluorescence microscopic analysis. Type of test: functional, cell-based. The note with it: MCF7, 0.5 h. Summed up:
(§2)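 MCF-7 cells were treated with compound at various concentrations and transfected with an mCherry–FSE–GFP reporter: WT, a stop-codon negative control, or an in-frame no-FSE plasmid. GFP expression was the read-out, compared with a DMSO (0 μM) control. Data are mean ± SD of three independent experiments.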

Test [2] is described as follows: Inhibition of programmed -1 ribosomal frameshifting in human MCF7 cells harboring pCherryGFP-CoV2-WT plasmid assessed as inhibition of GFP expression at 50 uM incubated for 30 mins by fluorescence microscopic analysis. Type of test: functional. The settings on record: MCF7, 0.5 h. Summed up: as §2
In test [3] the test system is MCF7. The test is described as §1. It is filed as functional, cell-based. Summed up:
as §2

`CCNCC1CCN(c2c(F)cc3c(=O)c(C(=O)O)cn(CC)c3c2F)C1` (stereo not drawn) [MERAFLOXACIN]: the pIC50 in test [1] is 4.47.

As to `COc1ccc(-c2nc(NCCN3CCOCC3)c3cc(OC)ccc3n2)cc1`, in test [2], the inhibition at 50 µM stood at 50%. With `COc1ccc(-c2nc(NCCN3CCOCC3)c3ccccc3n2)cc1`, in test [3], the inhibition result is “Dose-Dependent Effect”.

One may read the pIC50 as −log10 of the IC50, conventionally taken in molar units. In general, inhibition refers to the percentage by which the read-out fell short of the control.
